{"source": "paper PMC3963287", "about": "(Bioorganic & medicinal chemistry letters, 2014)", "key": {"[1]": {"tested_on": "long chain fatty acyl-CoA synthetase (ACSL)", "assay": "Inhibition of ACSL activity in solubilized brain endothelial bEND3 cells", "assay_type": "biochemical"}, "[2]": {"tested_on": "ACSL in bEND3 brain endothelial cells", "assay": "In situ [14C]-palmitate incorporation into extractable lipids of bEND3 cells", "assay_type": "cell-based", "conditions": "for Inhibition of [14C]-palmitate incorporation into extractable lipids: compounds at 15 μM, Figure 3A; for Potency ratio (rank order) for inhibition of [14C]-palmitate incorporation into extractable lipids: triacsin C at 1.5 μM, all other compounds at 15 μM", "how_it_was_run": "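bEND3 brain endothelial cells incubated with [14C]-palmitate, with test compounds at 15 μM or the reference ACSL inhibitor at 1.5 μM. Radioactivity measured in extractable lipid (fmoles [14C]-palmitate/μg lipid), aqueous fraction and media; total recovery summed from lipid, aqueous and media. Compared to untreated controls by one-way ANOVA with Dunnett's t test; n = 3–9 independent experiments.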"}, "rotavirus": {"tested_on": "rotavirus", "conditions": "cited from earlier work"}, "[3]": {"tested_on": "leukocyte recruitment (rolling, adhesion, extravasation)", "assay": "L-NAME induced leukocyte recruitment in post-capillary venules of the mesentery", "assay_type": "in vivo", "conditions": "120 minutes; for Inhibition of leukocyte rolling, adhesion and extravasation: 5 or 50 μM compound 1, 50 μM compound 9"}, "[4]": {"conditions": "aqueous; no reference given; cited from earlier work"}, "[5]": {"tested_on": "leukocyte recruitment (rolling, adhesion, extravasation)", "conditions": "5μM; cited from earlier work"}}, "data": [{"smiles": "CCC/C=C/C/C=C/C=C/CNN1CCCS1(=O)=O", "note": "[Compound 8]", "values": [{"measurement": "Folds less active compared with compound 3", "setting": "[1]", "value": "> 30", "unit": "folds"}]}, {"smiles": "CCC/C=C/C/C=C/CN(O)/N=N/c1ccc(C(=O)O)cc1", "note": "[Compound 7]", "values": [{"measurement": "Inhibition of [14C]-palmitate incorporation into extractable lipids", "setting": "[2]", "value": "significant inhibition"}, {"measurement": "Potency ratio (rank order) for inhibition of [14C]-palmitate incorporation into extractable lipids", "setting": "[2]", "value": "triacsin C > 3 > 1 > 4 > 9 = 7 > 2"}]}, {"smiles": "C=CCCCCCCCCCNc1ccc(C(=O)O)c(O)c1", "note": "[Compound 4]", "values": [{"measurement": "Inhibition of [14C]-palmitate incorporation into extractable lipids", "setting": "[2]", "value": "significant inhibition"}, {"measurement": "Potency ratio (rank order) for inhibition of [14C]-palmitate incorporation into extractable lipids", "setting": "[2]", "value": "triacsin C > 3 > 1 > 4 > 9 = 7 > 2"}]}, {"smiles": "CCC/C=C/C/C=C/C=C/CNc1ccc(C(=O)O)cc1", "note": "[Compound 1]", "values": [{"measurement": "Potency relative to triacsin C in the ACSL assay", "setting": "[1]", "value": "one-tenth as potent as triacsin C"}, {"measurement": "Inhibition of [14C]-palmitate incorporation into extractable lipids", "setting": "[2]", "value": "significant inhibition"}, {"measurement": "Potency ratio (rank order) for inhibition of [14C]-palmitate incorporation into extractable lipids", "setting": "[2]", "value": "triacsin C > 3 > 1 > 4 > 9 = 7 > 2"}, {"measurement": "Potency relative to triacsin C as inhibitor of rotavirus replication", "setting": "rotavirus", "value": "at least twice as potent as triacsin C"}, {"measurement": "Rolling, adhesion and extravasation rates / recruitment", "setting": "[3]; 5 μM", "value": "inhibited the recruitment to about half the extent as at 50 μm"}, {"measurement": "Rolling, adhesion and extravasation rates / recruitment", "setting": "[3]; 50 μM", "value": "not different from each other nor were they different from vehicle alone"}, {"measurement": "Inhibition of leukocyte rolling, adhesion and extravasation", "setting": "[3]", "value": "significantly inhibited rolling, adhesion, and extravasation"}]}, {"smiles": "CCCCCCCCCCCCCCCC(=O)SCCNC(=O)CCNC(=O)[C@H](O)C(C)(C)COP(=O)(O)OP(=O)(O)OC[C@H]1O[C@@H](n2cnc3c(N)ncnc32)[C@H](O)[C@@H]1OP(=O)(O)O", "note": "[palmitoyl CoA]", "values": [{"measurement": "Water solubility", "setting": "[4]", "value": "about 1.74 g/L"}]}, {"smiles": "C=CCCCCCCCCCNc1ccc(C(=O)O)cc1", "note": "[Compound 3]", "values": [{"measurement": "Inhibition of [14C]-palmitate incorporation into extractable lipids", "setting": "[2]", "value": "significant inhibition"}, {"measurement": "Potency ratio (rank order) for inhibition of [14C]-palmitate incorporation into extractable lipids", "setting": "[2]", "value": "triacsin C > 3 > 1 > 4 > 9 = 7 > 2"}]}, {"smiles": "C=CCCCCCCCCCNO", "note": "[Compound 9]", "values": [{"measurement": "Inhibition of [14C]-palmitate incorporation into extractable lipids", "setting": "[2]", "value": "significant inhibition"}, {"measurement": "Potency ratio (rank order) for inhibition of [14C]-palmitate incorporation into extractable lipids", "setting": "[2]", "value": "triacsin C > 3 > 1 > 4 > 9 = 7 > 2"}, {"measurement": "Rolling, adhesion and extravasation rates / recruitment", "setting": "[3]; 50 μM", "value": "about as effective as compound 1 at 5 μM"}, {"measurement": "Inhibition of leukocyte rolling, adhesion and extravasation", "setting": "[3]", "value": "significantly inhibited rolling, adhesion, and extravasation"}]}, {"smiles": "CCC/C=C/C/C=C/C=C/C=N/NN=O", "note": "[Triacsin C, reference compound]", "values": [{"measurement": "Times more potent than compound 3", "setting": "[1]", "value": "about 10 times"}, {"measurement": "Potency ratio (rank order) for inhibition of [14C]-palmitate incorporation into extractable lipids", "setting": "[2]", "value": "triacsin C > 3 > 1 > 4 > 9 = 7 > 2"}, {"measurement": "Neutrophil recruitment in a model of ischemia", "setting": "[5]", "value": "virtually abolished neutrophil recruitment"}, {"measurement": "Rolling, adhesion and extravasation rates / recruitment", "setting": "[3]; 5 μM", "value": "not different from each other nor were they different from vehicle alone"}]}, {"smiles": "CCC/C=C/C/C=C/C=N/N1CCCS1(=O)=O", "note": "[Compound 2]", "values": [{"measurement": "Folds less active compared with compound 3", "setting": "[1]", "value": "> 30", "unit": "folds"}, {"measurement": "Potency ratio (rank order) for inhibition of [14C]-palmitate incorporation into extractable lipids", "setting": "[2]", "value": "triacsin C > 3 > 1 > 4 > 9 = 7 > 2"}]}]}
